# From PubChem BioAssay AID652186 (Vanderbilt Specialized Chemistry Center, 2013)
# Calls of active or inactive are those of the source. No rule for the calls is given here.
# Target: Metabotropic glutamate receptor 8 (Rattus norvegicus) (UniProt P70579)
# Experiment: glutamate potency shift at rat mGlu8 – cell-based, HEK293A, Galpha15, Fluo4 calcium, selectivity assay for mGlu5 silent allosteric modulator project (AID 652186)
# Conditions: HEK293A rmGlu8+Galpha15, glutamate CRC
# Summary of the method: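 Assay system: Rat mGlu8 co-expressed with Galpha15 in HEK293 cells | Times: Fluo4-AM loading 60 min/37°C, compound 20 s, glutamate 80 s | Technique: Calcium mobilization by fluorescence of Fluo4-AM dye, 1 µM | Medium: HBSS, pH 7.4, with 2.5 mM probenecid and 20 mM HEPES | Probe or stimulus: Glutamate, 9 concentrations, 10 nM–1 mM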
# Chain of Metabotropic glutamate receptor 8 (Rattus norvegicus) (P70579 whole entry, looked up): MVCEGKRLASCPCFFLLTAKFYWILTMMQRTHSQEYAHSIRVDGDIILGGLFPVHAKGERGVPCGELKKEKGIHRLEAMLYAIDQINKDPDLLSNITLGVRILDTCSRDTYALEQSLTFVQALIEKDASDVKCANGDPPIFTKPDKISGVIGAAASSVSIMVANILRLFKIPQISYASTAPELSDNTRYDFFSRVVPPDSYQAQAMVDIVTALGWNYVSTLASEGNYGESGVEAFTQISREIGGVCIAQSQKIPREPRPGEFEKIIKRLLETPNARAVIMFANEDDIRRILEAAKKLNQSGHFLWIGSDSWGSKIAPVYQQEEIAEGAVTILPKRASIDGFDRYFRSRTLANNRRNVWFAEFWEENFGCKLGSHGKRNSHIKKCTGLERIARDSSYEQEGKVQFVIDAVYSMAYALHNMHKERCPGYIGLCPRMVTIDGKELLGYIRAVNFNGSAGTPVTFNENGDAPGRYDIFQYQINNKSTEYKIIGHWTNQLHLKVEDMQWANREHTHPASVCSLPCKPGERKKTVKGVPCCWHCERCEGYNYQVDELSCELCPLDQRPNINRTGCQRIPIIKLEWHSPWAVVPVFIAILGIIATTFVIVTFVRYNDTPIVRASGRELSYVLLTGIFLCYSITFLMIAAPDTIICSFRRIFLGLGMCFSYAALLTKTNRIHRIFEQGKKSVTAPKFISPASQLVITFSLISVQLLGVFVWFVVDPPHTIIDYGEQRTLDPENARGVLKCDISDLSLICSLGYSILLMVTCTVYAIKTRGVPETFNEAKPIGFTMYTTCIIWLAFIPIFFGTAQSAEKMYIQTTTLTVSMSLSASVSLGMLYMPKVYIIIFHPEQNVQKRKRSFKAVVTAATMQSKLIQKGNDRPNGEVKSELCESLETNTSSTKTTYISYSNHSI
smiles,measurement,value
O=C(c1ccc(C#Cc2cccc(F)c2)cn1)N1CC2CC2C1 (stereo unspecified),glutamate EC50 in presence of 10 uM compound (vehicle ~3 uM),inactive
